Compound activity deposited in PubChem by Johns Hopkins Ion Channel Center.
MrgX1 PAM: allosterically activates human MrgX1 receptor signaling. MrgX1-HEK293, Fluo-4 calcium flux, FDSS; active compounds read high. B-score at 10 µM. actives 0.63% (n = 310,000). AID 588675;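 active = plate-corrected calcium response at least 3 library SD above typical, normal starting fluorescence, not activating the receptor alone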;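 also: compound read alongside a low EC10 to EC30 dose of BAM8-22 agonist; peak minus trough fluorescence over baseline measured at the second addition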
Target sequence (Q96LB2 whole entry, looked up): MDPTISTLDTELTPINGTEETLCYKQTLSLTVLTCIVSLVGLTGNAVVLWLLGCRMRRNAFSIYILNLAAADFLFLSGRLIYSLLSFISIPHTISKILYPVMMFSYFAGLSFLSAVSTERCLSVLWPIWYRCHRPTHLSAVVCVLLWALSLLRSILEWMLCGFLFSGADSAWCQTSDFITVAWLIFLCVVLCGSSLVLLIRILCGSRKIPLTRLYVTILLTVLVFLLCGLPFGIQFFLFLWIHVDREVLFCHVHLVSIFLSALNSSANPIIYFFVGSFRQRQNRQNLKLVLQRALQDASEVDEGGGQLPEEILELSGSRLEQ
MrgX1 ag: activates human MrgX1 receptor signaling; MrgX1-HEK293 cells, Fluo-4 calcium fluorescence, agonist mode; active compounds read high; Q96LB2; actives 0.44% (n = 310,000); B-score at 10 µM; AID 588627;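 active = calcium response B-score plate-corrected fluorescence ratio at least 3 library SD, with starting fluorescence B-score inside 5 SD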
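Assay system: MrgX1-expressing HEK293 cells / Amount: fifteen thousand cells per well / Doses: test compound in the initial addition of three / Timing: cells plated overnight, dye loaded 0.5 h 37 °C, 0.5 h room temperature / Technique: kinetic calcium dye fluorescence, Fluo-4 NW / Control set: positive and negative controls per plate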
MrgX1 antagonist: human MrgX1 receptor antagonism, primary screen; Q96LB2; B-score at 10 µM; actives 1.3% (n = 310,000); MRGX1-HEK293 calcium flux, Fluo-4, BAM8-22 antagonism; active compounds read low;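 active = calcium-response B-score plate-corrected more than 3 library SD below zero, starting fluorescence within 5 deviations, no agonist response on first addition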;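 also: peak minus trough fluorescence over baseline after final BAM8-22 challenge near maximal dose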
RGS4 block: inhibitors of human RGS4. actives 0.45% (n = 310,000). HEK293 M3R/RGS4 inducible, Fluo-4 calcium flux; active compounds read high; triggered by carbachol at its EC20. B-score at 10 µM;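 active = B-score, a plate-corrected calcium signal, over three deviations above library mean, with baseline fluorescence within five deviations of library mean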;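 also: RGS4 expression induced by doxycycline in cells with stable M3 receptor; B-score is computed from the integrated fluorescence ratio over baseline after carbachol; higher B-score means a larger calcium signal and so more RGS4 inhibition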
Target sequence (P49798 whole entry, looked up): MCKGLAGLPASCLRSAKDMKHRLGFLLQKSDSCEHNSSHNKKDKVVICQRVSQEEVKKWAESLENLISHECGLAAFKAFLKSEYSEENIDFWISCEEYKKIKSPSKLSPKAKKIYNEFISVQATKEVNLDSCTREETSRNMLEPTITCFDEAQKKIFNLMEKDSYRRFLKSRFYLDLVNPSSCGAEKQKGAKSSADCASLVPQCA
RGS4 pot: RGS4 potentiation or activation; actives 0.92% (n = 310,000); HEK293 M3R/inducible RGS4, carbachol calcium flux Fluo4; active compounds read low; AID 463111; B-score at 10 µM;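 active = B-score of the integrated calcium signal more than 4 SD below the library mean, with starting fluorescence not abnormally high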;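 also: negative B-score means reduced calcium response which marks RGS4 activation or potentiation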
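test system = HEK293 cells with stable M3R and inducible RGS4 | schedule = recording 10 s baseline at 1 Hz, 100 s post-agonist | technique = Fluo4-AM (2 µM) calcium-flux fluorescence, kinetic read | measure = Agonist-evoked peak-minus-minimum fluorescence over baseline, integrated ratio, B score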
* marks the source's active call; other numbers are inactive results; i = inactive; · = no result given. Hits are enriched below; roughly 3.5% of the tested compounds scored in any of these assays.

SMILES | MrgX1 PAM | MrgX1 ag | MrgX1 antagonist | RGS4 block | RGS4 pot
O=S(=O)(Nn1cnnc1)c1ccccc1 | i | i | i | i | i
CCOC(=O)c1c(-c2cccs2)csc1NC(C)=O | i | i | i | i | i
CN1CCN(C(=O)CSc2nc(-c3cccs3)cc(-c3cccs3)c2C#N)CC1 | i | i | i | i | i
Cc1ccc(NC(=O)CN(C)C(=O)COC(=O)CNS(=O)(=O)c2ccc(F)c(F)c2F)cc1 | i | i | i | i | i
COc1ccc(C(=O)NNC(=S)NC(=O)c2ccc(Br)o2)cc1OC | i | 53* | i | i | i
O=C(NC1CCCCC1)C1COc2ccccc2O1 (centres undefined) | i | i | i | i | -7.6*
CN(CC(=O)Nc1ccc(Cl)cc1)C(=O)c1ccc(S(=O)(=O)Nc2ccccc2)cc1 | i | i | i | i | i
COc1cc(OC)cc(C(=O)Nc2ccc(S(=O)(=O)Nc3cc(C)nc(C)n3)cc2)c1 | i | i | i | i | i
OC[C@H]1O[C@@H](n2cnc3c(NC4CCCC4)nc(Cl)nc32)[C@H](O)[C@@H]1O | i | i | i | · | ·
O=C(Nc1cccc(-c2csc(-c3ccccc3)n2)c1)c1cccs1 | i | i | i | i | -7.1*
CCN(CC)N=Nc1ccc(S(=O)(=O)N2CCSC2C(=O)O)cc1 (centres undefined) | i | i | i | i | i
Cc1onc(-c2ccccc2Cl)c1C(=O)N1CCc2ccccc2C1 | i | i | i | i | -7.3*
CCOC(=O)C1=C(CSc2nc(-c3ccccc3)ccc2C#N)OC(N)=C(C#N)C1c1cccnc1 (centres undefined) | i | i | -6.1* | i | i
Cc1ccc(S(=O)(=O)N[C@H](C(=O)Oc2ccc3c(C(F)(F)F)cc(=O)oc3c2)c2ccccc2)cc1 | i | 29* | i | i | i
CC(NCC(O)COc1ccc(S(=O)(=O)N2CCOCC2)cc1)c1ccccc1 (centres undefined) | i | i | i | i | i
COc1cc(C=C2C(=O)c3ccccc3C2=O)ccc1O | i | i | i | i | i
Cc1cc(N2CCCC2)nc(N2C3CCC2CC(O)(c2ccc(F)cc2)C3)n1 (centres undefined) | 8* | i | i | i | i
Cc1cccc(C)c1-n1cccc1/C=C1/C(=N)N2C(=NC1=O)SN=C2S(C)(=O)=O | i | i | i | i | -7.9*
COc1cc(C(c2nnnn2C2CCCC2)N2CCc3ccccc3C2)ccc1O (centres undefined) | i | i | i | i | i
Cc1cc(=O)n2[nH]cnc2n1 | i | i | i | i | i
COc1ccc(C(=O)N/C(=C\c2cccc([N+](=O)[O-])c2)C(=O)Nc2cccc(C(=O)O)c2)cc1 | i | i | -6.9* | i | i
CN(c1ccc(C(=O)N2CCN(c3ccccc3F)CC2)cc1)S(=O)(=O)c1ccccc1 | i | i | i | i | i
Cc1ccc(-c2cc(C(=O)Nc3ccncc3)c3ccccc3n2)cc1 | i | i | -7.6* | i | i
CC1=CC2=NC(=O)/C(=C/c3coc4ccc(Cl)cc4c3=O)C(=N)N2O1 | i | i | i | i | -7.1*
CCc1ccc(NSc2ccccc2[N+](=O)[O-])cc1 | 6.6* | i | i | i | -8.2*
SMILES | MrgX1 PAM | MrgX1 ag | MrgX1 antagonist | RGS4 block | RGS4 pot
CC(C)NC(=O)NC(=O)CSc1ncc(C(F)(F)F)cc1Cl | i | i | i | i | i
CC1=C(C(=O)Nc2cc(C(=O)N3CCN(c4cccc(C)c4)C(C)C3)ccc2C)SCCO1 (centres undefined) | i | i | i | i | i
OCCNc1ncnc2c1c(-c1ccccc1)c(-c1ccccc1)n2Cc1ccco1 | i | i | i | i | i
CSCC[C@H](NC(=O)[C@@H]1Cc2ccccc2CN1)C(=O)Nc1ccc2c(c1)OCO2 | i | i | i | i | i
CC(=O)OC1CSC2c3ccccc3C(=O)N2Cc2sccc21 (centres undefined) | i | i | i | i | i
COC(=O)c1ccccc1OCC(=O)N1CCN(c2ccc(OC)cc2)CC1 | i | i | i | i | i
O=C(COc1ccc(Cl)cc1)NNC(=S)NCc1ccccc1 | i | i | i | i | i
Cc1ccc(CNC(=O)c2ccc(Cn3nc(C)c(Cl)c3C)o2)cc1 | i | i | i | i | i
CC(COc1ccccc1Cc1ccccc1)N1CCCCC1 (centres undefined) | i | i | i | i | -7.4*
CCOC(=O)c1cccc(NC(=O)CSc2nnc(C3CCCCC3)n2C)c1 | i | i | i | i | i
CC(C)(C)n1cnc2cc(NC(=O)c3ccc(Cl)cc3)ccc21 | i | i | i | i | i
CCCCn1c2ccc(C)cc2c2nnc(SCCN3CCCCC3)nc21 | i | i | i | i | -12*
COc1ccc(/C=N/Nc2cc(C)nc3ccc(OC)cc23)c(OC)c1 | i | i | i | i | -7.7*
Cc1ccccc1CN1C(=O)C(C)S/C1=N/N=C/c1ccco1 (centres undefined) | 13* | i | i | i | i
CCOc1ccccc1N(CC(=O)N1CCC(C)CC1)S(=O)(=O)c1ccc(C)cc1 | i | i | i | i | i
C=CCn1c(COc2cc(C)ccc2C(C)C)nnc1SCC(=O)c1c(N)n(C)c(=O)n(C)c1=O | i | i | -4.7* | i | i
CCCCC(CC)CN=C(N)NC(N)=NCCCCCCN=C(N)NC(N)=NCC(CC)CCCC (centres undefined) | i | 170* | i | · | ·
COc1cc(/C=C2\C(=N)N3N=C(S(C)(=O)=O)SC3=NC2=O)ccc1OC(=O)c1cccs1 | 8.2* | i | i | i | i
NS(=O)(=O)c1cccc(NC(=S)NCc2ccc3c(c2)OCO3)c1 | i | i | i | i | i
O=c1c2ccccc2nc(CSc2nnnn2-c2ccccc2)n1-c1ccccc1Cl | i | i | i | i | i
Cc1cc2ncn(C(=O)c3c(-c4c(Cl)cccc4Cl)noc3C)c2cc1C | i | i | i | i | -7.2*
COc1cc(/C=C(\C#N)C(N)=O)ccc1OCc1c(C)no[n+]1[O-] | i | i | i | i | i
CC(OC(=O)c1ccc(=O)n(Cc2ccccc2)n1)C(=O)Nc1cccc(Cl)c1 (centres undefined) | i | i | -5.3* | i | i
